Screening results from PubChem BioAssay.
Fibroblast inh – blocks proliferation of human lung fibroblasts; viability, % at 10 µM; hit rate 1.1% among 85,000; LL 47 human lung fibroblast viability, ATP luminescence; hits give low values;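 active = viability at or below 50% in the single dose screen; inactive = viability above 50%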;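 also: compound exposure lasted 72 h before the ATP readout; 100% = median luminescence of untreated cell-only wells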
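Test system: LL 47 human lung fibroblasts / Quantity: 1,150 cells in each well / Medium: IMEM growth medium with 15% fetal bovine serum / Incubation: 72 h compound exposure at 37 °C after overnight plating / Detection: CellTiter-Glo luminescence measuring cellular ATP / Read-out: % viability versus median cells-only luminescence / Benchmarks: cell-only wells, no compound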
H69AR inhibit – blocks growth of human H69AR lung tumor cells; H69AR lung tumor viability, ATP luminescence, 72 h; hits give low values; viability, % at 10 µM; hit rate 6% among 85,000;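 active = viability at or below 40%; inactive = viability above 40%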;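 also: multidrug resistant small cell line overexpressing MRP-1 efflux transporter; 100% = mean luminescence of untreated control wells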
HCT116 PTEN-null – suppresses growth of cells with PTEN deletion | HCT116 PTEN-null viability, CellTiter-Glo, 60 h; hits give low values | viability, % at 10 µM | hit rate 1.2% among 140,000;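 active = viability at or below a set limit, 4 SD under the median of all tested compounds, cut at about 3.7% in these data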;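 also: PTEN knockout HCT116 line with beta catenin targeted HCT116 as companion control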
HCT116 bCat-KO – beta-catenin-lacking colon tumor cell growth suppression. HCT116 beta-catenin knockout viability, CellTiter-Glo, 60 h; hits give low values. viability, % at 10 µM. hit rate 1.5% among 140,000. AID 818;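 active = viability at or under a set limit, the compound median less 4 SD, cut at about 6% in these data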;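 also: 0% = Hyamine 1622 control at 20 µM and 100% = untreated cell control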
HUVEC prolif 384 – inhibitors of human endothelial cell proliferation; hit rate 1.1% among 86,000; viability, % at 10 µM (by protocol); HUVEC proliferation, CellTiter-Glo luminescence, 72 h; hits give low values;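 active = viability at or below 30%; inactive = viability above 30%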;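 also: 100% = median luminescence of DMSO-only cell control wells on each plate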
Numbers without * were called inactive; · = not tested or not shown. This excerpt belongs to a sample that is enriched for hits.

SMILES	Fibroblast inh	H69AR inhibit	HCT116 PTEN-null	HCT116 bCat-KO	HUVEC prolif 384
CCCCN(C(=O)c1cccc2c(=O)c(C)c(-c3ccccc3)oc12)c1ccccc1	·	·	16	12	·
Cc1ccc2[nH]c(C)c(CCNC(=O)c3cc4cc([N+](=O)[O-])ccc4oc3=O)c2c1	·	·	57	59	·
Cc1ccc2[nH]c(=O)c(CN(C(=O)c3cccs3)c3ccccc3)cc2c1	·	·	81	89	·
Cn1cc([N+](=O)[O-])c(C(=O)Nc2ccc(Br)cn2)n1	·	·	1.4*	2.7*	·
CC1(C)CC(=O)C2=C(C1)OC(N)=C(C#N)C21C(=O)N2CCCc3cccc1c32 (centres undefined)	100	91	97	96	108
NS(=O)(=O)c1ccc(Nc2nc(-c3ccc(O)cc3O)cs2)cc1	101	58	94	97	93
CCCCN=C(C)c1c(O)c2ccccc2oc1=O	·	99	82	96	93
CCOC(=O)c1c(C)[nH]c(C(=O)COC(=O)c2ccccc2NC(=O)c2ccco2)c1C	100	18*	74	73	65
CC1=C(C(=O)Nc2ccccc2)C(c2cccc([N+](=O)[O-])c2)Nc2nc3ccccc3n21 (centres undefined)	96	35*	70	70	91
CC(=O)Nc1ccc(N(CC(O)Cn2c3ccccc3c3ccccc32)S(=O)(=O)c2ccc(C)cc2)cc1 (centres undefined)	·	·	31	43	·
Cn1c(NC(=S)Nc2ccccc2)nc2ccccc21	·	·	60	72	·
N#Cc1nc(-c2ccc(OCc3ccccc3)cc2)oc1NCCCn1ccnc1	92	6.5*	44	67	5.8*
CC(C)C(c1nnnn1C(C)(C)C)N1CCC(Cc2ccccc2)CC1 (centres undefined)	·	·	83	76	·
Cc1[nH]c2ccccc2c1SCCN	94	35*	·	·	96
CCc1ccc2[nH]c(=O)c(C3C(C#N)=C(N)Oc4c3ccc3cccnc43)cc2c1 (centres undefined)	70	0.8*	15	13	57
Oc1ccc(/C=N/Nc2cccc3cccnc23)c(O)c1	·	·	82	75	·
COc1ccc(OCCCC(=O)Nc2cc([N+](=O)[O-])ccc2C)cc1	·	·	93	95	·
Cc1c(Cl)cccc1Nc1nc(N)nc(CSc2ncccn2)n1	85	1.4*	79	82	100
C/C=N/NC(=O)CCNC(=O)c1ccccc1	·	·	96	93	·
COc1cc(C(=O)O/N=C2\CCCc3c2ccc(OC)c3[N+](=O)[O-])cc(OC)c1OC	71	17*	78	70	58
Cc1cc(C)c2nc(SCC#N)cc(C)c2c1	83	24*	59	53	83
COc1cccc(/C=C(/C#N)c2ccc(F)cc2)c1OCc1cccc(C(=O)O)c1	·	·	101	99	·
CCCNc1c(NC(C)=O)c(=O)oc2ccccc12	·	·	99	92	·
Cc1ccc(C(=O)N/C(=C\c2ccc(-c3cc(Cl)ccc3Cl)o2)C(=O)NCc2cccnc2)cc1	·	·	26	33	·
CCCC/C(O)=C1\C(=O)CC(C)(C)CC1=Nc1ccccc1OC	93	33*	81	82	107
SMILES	Fibroblast inh	H69AR inhibit	HCT116 PTEN-null	HCT116 bCat-KO	HUVEC prolif 384
Brc1ccccc1-c1nnc(SCc2nc3ccccc3s2)o1	·	·	86	89	·
O=C1c2sc3nc4c(c(=O)n3c2C(=O)N1c1ccccc1)CCC4	90	35*	56	59	98
CCC(C)(C)n1nnnc1C(c1cc(OC)ccc1OC)N1CCC(C(N)=O)CC1 (centres undefined)	103	85	100	94	98
CCCC(=O)Nc1cccc(-c2nc3cc(C)c(C)cc3o2)c1	111	14*	98	95	49
Cc1ccc(S(=O)(=O)/N=C(\CCl)N2CCOCC2)cc1	59	1.2*	57	54	77
O=C(O)c1ccccc1SC1CC(=O)N(c2ccccc2)C1=O (centres undefined)	·	·	104	97	·
C=CCn1c(SCC(=O)Nc2cc(C)on2)nc2sc(C)c(C)c2c1=O	91	28*	57	78	97
Cc1ccc(CNC(=O)CSc2c3c(nc4ccc(Cl)cc24)CCCC3)o1	77	15*	86	87	74
C/C(=C/C(=O)N1CCc2ccccc21)C(=O)O	·	·	93	93	·
COc1cc(/C=C/C(=O)OCC(=O)N2CCN(C(=O)c3ccco3)CC2)ccc1O	·	·	107	102	·
O=C(C1CCCN(S(=O)(=O)Cc2ccccc2)C1)N1CCC(Cc2ccccc2)CC1 (centres undefined)	99	26*	84	77	86
O=C(NCCCn1ccnc1)c1cc2nc(-c3ccc(Br)cc3)cc(C(F)(F)F)n2n1	94	4.2*	71	75	57
Cc1ccc(C(=O)/C=C/C(=O)O)cc1	·	·	73	71	·
O=C(Nc1ccc([N+](=O)[O-])cc1)/C(=C/c1cccc([N+](=O)[O-])c1)NC(=O)C1CCCCC1	85	57	54	71	84
CC1CC(C(F)F)n2nc(C(=O)Nc3sc4c(c3C#N)CCC(C(C)(C)C)C4)nc2N1 (centres undefined)	53	18*	71	80	21*
Cc1nn(-c2ccccn2)c2nc(-c3cccs3)cc(C(=O)NCc3ccco3)c12	101	16*	66	64	71
CN(C)c1ccc(C2C=C(c3ccc(Cl)cc3OC(F)F)Nc3ncnn32)cc1 (centres undefined)	83	14*	18	16	57
Cc1ccc(-c2c[n+](CC(=O)Nc3cc(=O)n(C)c(=O)n3C)c3n2CCC3)cc1	·	·	81	88	·
CC1(c2ccccc2)CC(C)(C)N2C(=O)/C(=C3\SC(=S)NC3=O)c3cccc1c32 (centres undefined)	·	·	68	77	·
CCOC(=O)N1CCN(C(=O)C(C)N(c2ccc(Oc3ccccc3)cc2)S(C)(=O)=O)CC1 (centres undefined)	·	34*	45	49	111
O=C(c1ccc(COc2c(F)c(F)c(F)c(F)c2F)o1)N1CCN(Cc2ccc3c(c2)OCO3)CC1	93	28*	76	85	94
CC1=CC(=O)C(C(C)C)=C/C1=N/OC(=O)c1cccc([N+](=O)[O-])c1	87	33*	60	51	104
COc1cc(/C=C(/C#N)c2nc3ccccc3[nH]2)ccc1OCC(=O)Nc1ccccc1C(C)C	·	·	0.7*	1.2*	·
CCOC(=O)/C(=C\c1ccc([N+](=O)[O-])o1)NC(=O)c1ccccc1	86	81	46	49	69
FC(F)(F)c1cccc(NC(=S)NCC2COc3ccccc3O2)c1 (centres undefined)	·	·	89	80	·
SMILES	Fibroblast inh	H69AR inhibit	HCT116 PTEN-null	HCT116 bCat-KO	HUVEC prolif 384
COC(=O)c1ccc(OC(C)C(=O)c2ccc(C)cc2)cc1 (centres undefined)	·	·	88	85	·
Cc1ccc2oc(-c3cccc(NC(=O)c4cc(-n5cnnc5)ccc4Cl)c3)nc2c1	51	11*	94	88	58
O=C(CN1CCN(Cc2ccccc2)CC1)c1ccccc1	96	87	101	93	104
Cn1c(=O)c2c(-c3ccccc3)n3c4ccccc4ncc3c2n(C)c1=O	91	38*	·	·	70
O=C(Cn1ncc(Cl)c(Cl)c1=O)N1CCN(S(=O)(=O)c2ccc3ccccc3c2)CC1	·	·	1.1*	1.1*	·
COc1ccc(C(NC(=O)/C=C/c2ccco2)c2ccc(OC)c(OC)c2)cc1OC	·	·	98	107	·
O=C(c1ccccc1)c1c[nH]cc1-c1ccccc1	96	92	87	97	94
CC(C)N=C(NS(=O)(=O)c1ccccc1)C(Cl)(Cl)Cl	·	·	2.0*	3.5*	·
